The whole screen tested about 330,000 compounds, of which about 780 (0.24%) were called active.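 The calls were made as follows: active = activation factor of at least 2 at 20 µM; inactive = the rest.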 The sample as a whole holds a higher share of actives than the screen did.
What follows are molecules tested on intestinal alkaline phosphatase [Mus musculus] (assay: activators of mouse IAP, primary screen, biochemical, luminescence, uHTS (AID 2805)). Conditions: muIAP, CDP-Star luminescence, 30 min; at 10 µM; active compounds read high; 1 = vehicle-only enzyme signal, 0 = enzyme-free wells.
In short: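 Assay system: mouse IAP enzyme; Reagent: CDP-Star chemiluminescent phosphatase substrate; Compound: DMSO-dissolved test compounds; Incubation: 30 min, room temperature; Technique: luminescence from enzymatic CDP-Star hydrolysis; Controls: DMSO-only wells and no-enzyme negative control.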

Activation factor, active:
COc1cc(NC(=S)NCCSc2ccc(C)cc2)cc(OC)c1 2.86
COc1cccc(NC(=O)C2C(c3ccccc3)C2(Cl)Cl)c1 (stereo not drawn) 2.76
Cc1c(Cl)cccc1NC(=O)Nc1ccc(C(=O)N2CCCC2)cc1 2
S=C(NCCc1ccccc1)NCc1ccccc1Cl 2.23
S=C(NCC1COc2ccccc2O1)Nc1ccc(Br)cc1 (stereo not drawn) 3.2
CCn1cc(CN2CCC(C(=O)Nc3cccc(-c4cccc(Cl)c4)c3)CC2)c(C)n1 3.39
Cc1ccc(C)c(CN2CCC(CNC(=O)Nc3ccc(C)c(F)c3)CC2)c1 4.63
c1ccc(-c2cc3c(NCC4COc5ccccc5O4)ncnc3s2)cc1 (stereo not drawn) 2.05
Cc1cccc(NC(=O)Nc2cccc(Oc3c(F)c(F)c(F)c(F)c3F)c2)c1 3.37
CC(NC(=S)Nc1ccc(OC(F)F)cc1)c1ccc(F)cc1 (stereo not drawn) 2.2

Activation factor, inactive:
CN(C)S(=O)(=O)c1cccc(NC(=O)Cc2ccsc2)c1 1.06
COc1ccc(NC(=O)N(C)C[C@H]2Oc3ccc(NC(=O)C4CC4)cc3C(=O)N([C@H](C)CO)C[C@@H]2C)cc1 1.05
Cc1noc(C)c1S(=O)(=O)N(CC(=O)NCc1ccc(Cl)cc1)c1ccc2c(c1)OCO2 1.12
CCN(C(=O)Cc1nc(N)n[nH]1)C1(C(=O)Nc2ccccc2)CCCCC1 1
COC(=O)Cc1ccc(NC(=S)NCc2ccc(Cl)cc2)cc1 1.52
Cc1cccc(NC(=S)Nc2ccc(Cl)c(Cl)c2)c1 1.16
CCCn1nnnc1NC(=O)COc1ccc(Cl)cc1C 0.94
CS(=O)(=O)Nc1ccc(C(=O)N2CCCC2)cc1 0.947
Cc1ccc(NC(=O)COC(=O)C2CC2)cc1S(=O)(=O)N1CCOCC1 1.01
C=CCCC(=O)Nc1nc(C)c(-c2csc(Nc3ccc(Cl)cc3)n2)s1 0.878
COc1ccc(OC)c(NC(=O)c2ccc3c(c2)CCN3S(C)(=O)=O)c1 0.846
CCn1cc(CN2CCC(n3nccc3NC(=O)CCCc3ccccc3)CC2)c(C)n1 1.22
CC(NC(=O)Nc1cccc([N+](=O)[O-])c1)c1ccc2c(c1)OCO2 (stereo not drawn) 0.95
C=C(Br)Cn1c(CCCC)nc2ccccc21 0.968
Cc1cc(=O)n2nc(N3CCCC(C(=O)N4CCN(C)CC4)C3)sc2n1 (stereo not drawn) 0.986
CCOC(=O)c1cccc(NC(=O)CN(c2ccc(C)cc2)S(=O)(=O)c2c(C)noc2C)c1 1.37
COC(=O)c1ccc(NC(=O)C(C)N2C(=O)c3ccccc3C2=O)cc1 (stereo not drawn) 0.997
Cc1ccc(NC(=O)Nc2ccccc2)c(Br)c1 1.26
CC1(C)Cc2cccc(OCC(=O)N3CCN(c4ccc([N+](=O)[O-])cc4)CC3)c2O1 0.924
CC(C)c1nc(SCC(=O)NC(=O)NC(C)(C)C)n[nH]1 1
Cc1ccc(C)c(S(=O)(=O)N2CCCOC2CNC(=O)C(=O)NC2CCCCC2)c1 (stereo not drawn) 1.04
O=S(=O)(NCCCc1ccccc1)c1ccc(Br)cc1 1.03
S=C(NNC(=S)NC1CC2CCC1C2)NC1CC2C=CC1C2 (stereo not drawn) 0.928
O=c1[nH]c(CN2CCOCC2)nc2scc(-c3ccccc3)c12 1.04
COc1ccc(C(C(=O)NC2CCCC2)N(CCCO)C(=O)Cn2nnc(-c3ccc(C)o3)n2)cc1 (stereo not drawn) 1.05
COc1cccc2c(C)c(C(=O)O)[nH]c12 0.981
Cc1noc(C)c1CSc1nc2cc(S(=O)(=O)N3CCOCC3)ccc2o1 0.946
C#CCOCCOCCOCCNc1nc(N2CCN(C(=O)Cn3cc(CCCCN)nn3)CC2)nc(N2CCN(C(=O)[C@H](CCCCN)n3cc(CCC(=O)O)nn3)CC2)n1 0.948
COc1ccc(CN2C3CCCC2CC(NC(=O)c2cccc(F)c2)C3)cc1 (stereo not drawn) 1.11
COCCNC(=O)CCCN1C(=O)c2ccccc2Sc2ncccc21 1.03
CCOC(=O)c1cc(C)sc1NC(=O)C1CCC1 1.01
CCOC(=O)c1sc(NC(=O)CSc2nc(O)c(Cc3ccccc3)c(=O)[nH]2)nc1C 0.914
O=C1CCC(C(=O)N2CCC(O)(c3ccccc3)CC2)CN1CCc1ccccc1 (stereo not drawn) 0.942
C[C@H](CO)N1C[C@H](C)[C@@H](CN(C)C(=O)Nc2ccc3c(c2)OCO3)Oc2c(cccc2N(C)C)C1=O 0.974
COc1cccc(-c2cccc(NC(=O)C3CCN(C4CCC4)CC3)c2)c1 1.01
C[N+]1(CC(O)COc2ccccc2)CCN(C(=O)c2ccc([N+](=O)[O-])cc2)CC1 (stereo not drawn) 0.943
CC(C)c1ccc(NC(=O)NC2CCCCC2)cc1 1.77
COc1cc(NC(=O)Nc2ccc(C)cc2)cc([N+](=O)[O-])c1 0.983
COc1cc(NC(=S)NCc2ccc(S(N)(=O)=O)cc2)cc(OC)c1 1.06
CCN(CC(=O)Nc1ccccc1C(=O)NC1CC1)Cc1cccs1 0.951
CCCCCCC12CCC(C(=O)O)(CC1)CC2 1.01
COc1cccc(NC(=O)CN2CCN(CC(=O)Nc3ccccc3Cl)CC2)c1 0.978
CC(NC(=S)Nc1ccc(S(N)(=O)=O)cc1)c1ccc2c(c1)OCO2 (stereo not drawn) 1.52

Reference: PubChem BioAssay AID2805 (Sanford-Burnham Center for Chemical Genomics, 2010)
